Data published in ChEMBL document CHEMBL4130485, “Inhibitors of Yellow Fever Virus replication based on 1,3,5-triphenyl-4,5-dihydropyrazole scaffold: Design, synthesis and antiviral evaluation” (Eur J Med Chem, 2017).

Experiments:
[1] = Cytotoxicity against African green monkey Vero 76 cells assessed as decrease in cell viability after 48 to 96 hrs by MTT assay; assay type: cell-based; conditions: chlorocebus sabaeus
Summary of the method: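 Vero 76 cells seeded at 5×10^5 cells/mL in D-MEM with 10% FBS and incubated with serial compound dilutions at 37 °C, 5% CO2. Viability read by MTT after 48–96 h. CC50 by linear regression versus untreated controls.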

[2] = Antiviral activity against Human enterovirus B Faulkner ATCC VR 185 infected in African green monkey Vero 76 cells assessed as protection against virus-induced cytopathic effect after 3 days by crystal violet staining-based plaque reduction assay; assay type: functional, cell-based; conditions: Faulkner ATCC VR 185, Vero 76, 72 h
[3] = Selectivity index, ratio of CC50 for African green monkey Vero 76 cells to EC50 for Human coxsackievirus B5 Faulkner; assay type: toxicity; conditions: read-out: Ratio CC50/EC50
Summary of the method: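 Selectivity index calculated as Vero 76 CC50 (MTT) divided by CVB-5 plaque-reduction EC50.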

Enterovirus C = assay: Antiviral activity against Enterovirus C Sabin […] infected in African green monkey Vero 76 cells assessed as protection against virus-induced cytopathic effect after 2 days by crystal violet staining-based plaque reduction assay; assay type: functional, organism-based; conditions: Vero 76, 48 h
[4] = Cytotoxicity against golden hamster BHK21 cells assessed as decrease in cell viability after 72 hrs by MTT assay; assay type: cell-based, Mesocricetus auratus, BHK-21
Summary of the method: (§1)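 Uninfected MDBK (6×10^5 cells/mL, 10% horse serum) or BHK (1×10^6 cells/mL, 10% FBS) cells in MEM-Earle with serial compound dilutions at 37 °C, 5% CO2, run in parallel with the antiviral assays. Viability read by MTT after 72 h. CC50 by linear regression; mean of three determinations.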

Yellow fever virus [5] = assay: Antiviral activity against Yellow fever virus 17D vaccine (Stamaril Pasteur J07B01) infected in golden hamster BHK21 cells assessed as protection against virus-induced cytopathic effect after 3 to 4 days by MTT assay; assay type: functional, organism-based; conditions: BHK-21
Summary of the method: (§2)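 BHK-21 cells (MDBK for BVDV) seeded at 5×10^4 (BHK) or 3×10^4 (MDBK) cells/well and grown overnight to confluence. Infected at m.o.i. 0.01 in maintenance MEM-Earle with 0.5% inactivated FBS. Serial compound dilutions added 2 h later (final 100, 20, 4, 0.8 µM; DMSO ≤0.1%). Viability read by MTT after 3–4 days at 37 °C. EC50 obtained by linear regression against untreated controls; mean of three determinations.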

[6] = Selectivity index, ratio of CC50 for golden hamster BHK21 cells to EC50 for Yellow fever virus 17D; assay type: toxicity; conditions: read-out: Ratio CC50/EC50
Summary of the method: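 Selectivity index calculated as BHK-21 CC50 divided by YFV EC50, both from MTT assays.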

dengue virus type 2 = assay: Antiviral activity against Dengue virus type 2 clinical isolate infected in golden hamster BHK21 cells assessed as protection against virus-induced cytopathic effect after 3 to 4 days by MTT assay; assay type: functional, organism-based; conditions: BHK-21; summary of the method: as §2
West Nile virus = assay: Antiviral activity against West Nile virus clinical isolate infected in golden hamster BHK21 cells assessed as protection against virus-induced cytopathic effect after 3 to 4 days by MTT assay; assay type: functional, organism-based; conditions: BHK-21; summary of the method: as §2
[7] = Cytotoxicity against bovine MDBK cells assessed as decrease in cell viability after 72 hrs by MTT assay; assay type: cell-based, Bos taurus; conditions: cattle; summary of the method: as §1
[8] = system: Bovine viral diarrhea virus 1; assay: Antiviral activity against Bovine viral diarrhea virus NADL ATCC VR 534 infected in bovine MDBK cells assessed as protection against virus-induced cytopathic effect after 3 to 4 days by MTT assay; assay type: functional, organism-based, Bovine viral diarrhea virus 1-NADL; conditions: Bovine viral diarrhea virus isolates and strains, ATCC VR 534, MDBK; summary of the method: as §2
[9] = Cytotoxicity against human MT4 cells assessed as decrease in cell viability after 96 hrs by MTT assay; assay type: cell-based
Summary of the method: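 Exponentially growing MT-4 cells seeded at 1×10^5 cells/mL in RPMI-1640 with 10% FBS and incubated with serial compound dilutions at 37 °C, 5% CO2. Viability read by MTT after 96 h. CC50 by linear regression versus untreated controls.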

[10] = system: Human immunodeficiency virus 1; assay: Antiviral activity against HIV1 3B infected in human MT4 cells assessed as protection against virus-induced cytopathic effect after 4 days by MTT assay; assay type: functional, organism-based; conditions: Human immunodeficiency virus 1, 3B, MT4, 96 h
Summary of the method: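 MT-4 cells (1×10^4/well) in RPMI with serial compound dilutions, infected with 100 CCID50 HIV-1 (m.o.i. 0.01). Viability read by MTT after 4 days at 37 °C. EC50 for 50% protection from cytopathicity obtained by linear regression versus untreated controls; mean of three determinations.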

[11] = system: Mammalian orthoreovirus 1; assay: Antiviral activity against Reovirus 1 infected in golden hamster BHK21 cells assessed as protection against virus-induced cytopathic effect after 3 to 4 days by MTT assay; assay type: functional, organism-based; conditions: Mammalian orthoreovirus 1, BHK-21; summary of the method: as §2
Vaccinia virus = assay: Antiviral activity against Vaccinia virus Lister ATCC VR 1549 infected in African green monkey Vero 76 cells assessed as protection against virus-induced cytopathic effect after 3 days by crystal violet staining-based plaque reduction assay; assay type: functional, organism-based; conditions: Orthopoxvirus vaccinia, ATCC VR 1549, Vero 76, 72 h
Human alphaherpesvirus 1 = assay: Antiviral activity against Human herpesvirus 1 KOS ATCC VR 1493 infected in African green monkey Vero 76 cells assessed as protection against virus-induced cytopathic effect after 3 days by crystal violet staining-based plaque reduction assay; assay type: functional, organism-based; conditions: Human alphaherpesvirus 1, KOS, Vero 76, 72 h
[12] = system: Vesicular stomatitis Indiana virus; assay: Antiviral activity against Vesicular stomatitis virus Indiana ATCC VR 158 infected in African green monkey Vero 76 cells assessed as protection against virus-induced cytopathic effect after 2 days by crystal violet staining-based plaque reduction assay; assay type: functional, organism-based; conditions: ATCC VR 158, Vero 76, 48 h
Human orthopneumovirus = assay: Antiviral activity against Human respiratory syncytial virus A2 ATCC VR 1540 infected in African green monkey Vero 76 cells assessed as protection against virus-induced cytopathic effect after 5 days by crystal violet staining-based plaque reduction assay; assay type: functional, organism-based; conditions: ATCC VR 1540, Vero 76, 120 h
Yellow fever virus [13] = assay: Potency index, ratio of azauridine EC50 to compound EC50 for Yellow fever virus 17D vaccine (Stamaril Pasteur J07B01); assay type: functional
[14] = Selectivity index, ratio of CC50 for bovine MDBK cells to EC50 for Bovine viral diarrhea virus NADL ATCC VR 534; assay type: toxicity; conditions: cattle, read-out: Ratio CC50/EC50
Summary of the method: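 Selectivity index calculated as MDBK CC50 divided by BVDV EC50, both by MTT.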

Structure (SMILES)	CC50 [1] [µM]	EC50 [2] [µM]	selectivity ratio [3]	EC50 (Enterovirus C) [µM]	CC50 at 72 h [4] [µM]	EC50 (Yellow fever virus [5]) [µM]	selectivity ratio [6]	EC50 (dengue virus type 2) [µM]	EC50 (West Nile virus) [µM]	CC50 at 72 h [7] [µM]	EC50 [8] [µM]	CC50 at 96 h [9] [µM]	EC50 [10] [µM]	EC50 [11] [µM]	EC50 (Vaccinia virus) [µM]	EC50 (Human alphaherpesvirus 1) [µM]	EC50 [12] [µM]	EC50 (Human orthopneumovirus) [µM]	Ratio EC50 (Yellow fever virus [13])	selectivity ratio [14]
Cc1cc(CCCOc2c(C)cc(-c3noc(C(F)(F)F)n3)cc2C)on1 [PLECONARIL]	83	0.005	16000	2.7																
NS(=O)(=O)c1ccc(N2N=C(c3ccc(Oc4ccccc4)cc3)CC2c2cccc(F)c2)cc1 (stereo not drawn)	28	4.2	6.7	> 28	10 to 11	1.8	5.6	> 10	> 10	12	> 12	25	> 25	> 11	> 28	> 28	> 28	> 28	10	
NC(=O)c1ncn([C@@H]2O[C@H](CO)[C@@H](O)[C@H]2O)n1 [RIBAVIRIN]	> 100									62	20							1.2		3
Cc1ccc(C2CC(c3ccccc3)=NN2c2ccc(S(N)(=O)=O)cc2)cc1 (stereo not drawn)	20	> 20		> 20	7 to 8	2.2	3.6	> 8	> 8	32	> 32	40	> 40	> 7	> 20	> 20	> 20	> 20	10	
NS(=O)(=O)c1ccc(N2N=C(c3ccc(Oc4ccccc4)cc3)CC2c2ccc(F)cc2)cc1 (stereo not drawn)	25	6	4.2	> 25	8 to 9	1.8	5	> 9	> 9	6	> 6	33	> 33	> 8	> 25	> 25	> 25	> 25	10	
Cc1ccccc1C1CC(c2ccc(OCc3ccccc3)cc2)=NN1c1ccc(S(N)(=O)=O)cc1 (stereo not drawn)	100	> 100		> 100	20 to 22	1.8	12.2	> 22	> 22	> 100	> 100	≥ 100	> 100	> 20	> 100	> 100	> 100	> 100	10	
